From paper PMC12578630 (Nature Microbiology, 2025)
Converted amounts (≈) assume the structure as drawn. Read-outs that look alike come from different tables or passages of the source.

Experiments:
[1] = tested on: MRSA QLH-2022-718; assay: Bacterial resistance development, serial passage; format: cell-based, Staphylococcus aureus; conditions: for MIC: Staphylococcus aureus, MRSA
[2] = Histologic changes in the kidney and colon; format: in vivo, mouse; conditions: H&E, infected and treated mice
Method in brief: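 Tissue fixed in 4% paraformaldehyde for at least 24 h, dehydrated through graded ethanol, cleared in xylene, paraffin-embedded. Sections cut at 4 μm, dried at 60 °C, dewaxed and rehydrated. Stained with haematoxylin (3–5 min), differentiated and blued, counterstained with eosin (15 s), then dehydrated, cleared and mounted in neutral balsam. Imaged by light microscopy.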

[3] = tested on: CRAB QLH-2022-637; assay: Bacterial resistance development, serial passage; format: cell-based, Acinetobacter baumannii; conditions: serial passage at 0.5-fold MIC

Row | Compound | MIC ([1]; read-out: MIC after 18 passages) [µg/mL] | MIC ([1]; read-out: MIC at the first passage) [µg/mL] | fold increase in MIC after 18 passages ([1]; serial passage at 0.5-fold MIC) [fold] | kidney tissue histology, in words [2] | fold increase in MIC after 20 passages [3] [fold]
1 | CN[C@H](CC(C)C)C(=O)N[C@H]1C(=O)N[C@@H](CC(N)=O)C(=O)N[C@H]2C(=O)N[C@H]3C(=O)N[C@H](C(=O)N[C@H](C(=O)O)c4cc(O)cc(O)c4-c4cc3ccc4O)[C@H](O)c3ccc(c(Cl)c3)Oc3cc2cc(c3O[C@@H]2O[C@H](CO)[C@@H](O)[C@H](O)[C@H]2O[C@H]2C[C@](C)(N)[C@H](O)[C@H](C)O2)Oc2ccc(cc2Cl)[C@H]1O [vancomycin] | ≥ 64 | 0.5 (≈ 0.345 µM) | ≥ 128 | histopathological changes: cytoplasmic rarefaction and pale staining | –
2 | polymyxin B | – | – | – | A small amount of venous stasis | 32
